Tests used:
Escherichia coli [1] = assay: Antibacterial activity against fluoroquinolone resistant Escherichia coli isolate ECMH01 harboring beta-lactamase NDM-1; format: functional
Escherichia coli [2] = assay: Antibacterial activity against Escherichia coli ATCC 25922 after 24 hrs by microtitre broth dilution method; format: functional; details: ATCC 25922, 24 h
Escherichia coli [3] = assay: Antibacterial activity against gentamicin/tobramycin/ciprofloxacin-resistant Escherichia coli isolate CANWARD-2011 97615 harboring AAC3-2A after 24 hrs by microtitre broth dilution method; format: functional; details: isolate CANWARD-2011 97615, 24 h
Pseudomonas aeruginosa [4] = assay: Antibacterial activity against pandrug-resistant Pseudomonas aeruginosa isolate 101243 in presence of <= 4 ug/ml of moxifloxacin (reference value: 8 ug/ml); format: functional
Pseudomonas aeruginosa [5] = assay: Antibacterial activity against multidrug-resistant/tobramycin-susceptible Pseudomonas aeruginosa isolate 83182; format: functional
[6] = system: Staphylococcus epidermidis; assay: Antibacterial activity against methicillin-resistant Staphylococcus epidermidis isolate CAN-ICU 61589 after 24 hrs by microtitre broth dilution method; format: functional; details: isolate CAN-ICU 61589, 24 h
Acinetobacter baumannii [7] = assay: Antibacterial activity against fluoroquinolone resistant Acinetobacter baumannii isolate ABO28; format: functional
Pseudomonas aeruginosa [8] = assay: Antibacterial activity against Pseudomonas aeruginosa PAO1 assessed as fractional inhibitory concentration index after 18 hrs in presence of meropenem by checkerboard method; format: functional
Method in brief: (§1)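 Checkerboard combinations of the hybrid with each partner antibiotic were tested against P. aeruginosa PAO1. Interaction is expressed as the fractional inhibitory concentration (FIC) index: ≤0.5 means synergy, 1–2 no interaction, ≥4 antagonism.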

Escherichia coli [9] = assay: Antibacterial activity against fluoroquinolone resistant Escherichia coli isolate 92969 harboring beta-lactamase CTX-M-15/OXA-1; format: functional
[10] = Toxicity in Galleria mellonella upto 96 hrs
Method in brief: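 Tolerability test in Galleria mellonella larvae, injected with doses up to a maximum of 600 mg/kg.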

[11] = Cytotoxicity against human DU145 cells assessed as reduction in cell viability after 48 hrs by MTS assay; format: toxicity, cell-based, DU-145
Pseudomonas aeruginosa [12] = assay: Antibacterial activity against multidrug/extremely drug-resistant/colistin-susceptible Pseudomonas aeruginosa isolate 101885; format: functional
Escherichia coli [13] = assay: Antibacterial activity against fluoroquinolone resistant Escherichia coli isolate 92756 harboring beta-lactamase CTX-M-14/TEM-1; format: functional
Escherichia coli [14] = assay: Antibacterial activity against fluoroquinolone resistant Escherichia coli isolate 91191 harboring beta-lactamase CTX-M-14/TEM-1; format: functional
[15] = Cytotoxicity against human JIMT1 cells assessed as reduction in cell viability after 48 hrs by MTS assay; format: toxicity, cell-based, JIMT-1
Escherichia coli [16] = assay: Antibacterial activity against fluoroquinolone resistant Escherichia coli isolate 80960 harboring beta-lactamase CTX-M-15/TEM-1; format: functional
Pseudomonas aeruginosa [17] = assay: Antibacterial activity against Pseudomonas aeruginosa PAO1 assessed as outer membrane permeabilization by measuring increase in 1-N-phenylnaphthylamine measured […] for 4.5 mins by fluorescence assay; format: functional
Method in brief: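 PAO1 cells received NPN, then the test agent at 50, 32, 16 or 8 µg/mL, added at 120 s. Colistin at 5 µg/mL was the positive control. Uptake was followed as NPN fluorescence. The assay was run in triplicate, and each point is the mean of three determinations ± SEM.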

Pseudomonas aeruginosa [18] = assay: Antibacterial activity against multidrug-resistant/tobramycin-susceptible Pseudomonas aeruginosa isolate 85322; format: functional
[19] = Inhibition of Pseudomonas aeruginosa DNA gyrase A assessed as inhibition of DNA supercoiling using PBR322 DNA as substrate after 30 mins by SYBR Gold staining based agarose gel electrophoresis
Pseudomonas aeruginosa [20] = assay: Antibacterial activity against multidrug/extremely drug-resistant Pseudomonas aeruginosa isolate PA264-104354 in presence of <= 4 ug/ml of moxifloxacin (reference value: 4 ug/ml); format: functional
Pseudomonas aeruginosa [21] = assay: Potentiation of ciprofloxacin induced antibacterial activity against pandrug-resistant Pseudomonas aeruginosa isolate 101243 assessed as ciprofloxacin MIC at <= […] ug/ml (reference value: 2 ug/ml); format: functional
Pseudomonas aeruginosa [22] = assay: Antibacterial activity against pandrug-resistant Pseudomonas aeruginosa isolate 101243; format: functional
Streptococcus pneumoniae = assay: Antibacterial activity against Streptococcus pneumoniae ATCC 49619 after 24 hrs by microtitre broth dilution method; format: functional; details: ATCC 49619, 24 h
Pseudomonas aeruginosa [23] = assay: Antibacterial activity against Pseudomonas aeruginosa PAO1 assessed as fractional inhibitory concentration index after 18 hrs in presence of novobiocin by checkerboard method; format: functional; method in brief: as §1
Pseudomonas aeruginosa [24] = assay: Ratio of MIC for Pseudomonas aeruginosa PAO1 after 25 serial passages to MIC for Pseudomonas aeruginosa PAO1 prior to 25 serial passages; format: functional
Method in brief: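 P. aeruginosa PAO1 exposed to sub-inhibitory (0.5 x MIC) drug over successive subcultures as a resistance-selection procedure. MIC compared after versus before passaging.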

Escherichia coli [25] = assay: Antibacterial activity against gentamicin-resistant Escherichia coli isolate CAN-ICU 61714 after 24 hrs by microtitre broth dilution method; format: functional; details: isolate CAN-ICU 61714, 24 h
Pseudomonas aeruginosa [26] = assay: Antibacterial activity against multidrug/extremely drug-resistant/Pseudomonas aeruginosa isolate PA260-97103 in presence of <= 4 ug/ml of ciprofloxacin (reference value: 1 ug/ml); format: functional
Pseudomonas aeruginosa [27] = assay: Antibacterial activity against multidrug/extremely drug-resistant/pandrug-resistant Pseudomonas aeruginosa isolate PA259-96918 in presence of <= 4 ug/ml of moxifloxacin (reference value: 2 ug/ml); format: functional
Pseudomonas aeruginosa [28] = assay: Antibacterial activity against multidrug/extremely drug-resistant Pseudomonas aeruginosa isolate PA260-97103 in presence of <= 4 ug/ml of moxifloxacin (reference value: 1 ug/ml); format: functional
Acinetobacter baumannii [29] = assay: Antibacterial activity against Acinetobacter baumannii isolate CAN-ICU 63169 after 24 hrs by microtitre broth dilution method; format: functional; details: isolate CAN-ICU 63169, 24 h
Escherichia coli [30] = assay: Antibacterial activity against fluoroquinolone resistant Escherichia coli isolate 85332 harboring beta-lactamase CTX-M-14/TEM-1; format: functional
Pseudomonas aeruginosa [31] = assay: Potentiation of moxifloxacin induced antibacterial activity against multidrug/extremely drug-resistant Pseudomonas aeruginosa isolate PA259-96918 assessed as moxifloxacin MIC at <= […] ug/ml (reference value: […] ug/ml); format: functional
Escherichia coli [32] = assay: Antibacterial activity against fluoroquinolone resistant Escherichia coli isolate 80083 harboring beta-lactamase CTX-M-15/OXA-1; format: functional
Acinetobacter baumannii [33] = assay: Antibacterial activity against fluoroquinolone resistant Acinetobacter baumannii isolate ABO27; format: functional
Pseudomonas aeruginosa [34] = assay: Antibacterial activity against multidrug-resistant/tobramycin-susceptible Pseudomonas aeruginosa isolate 86053; format: functional
Pseudomonas aeruginosa [35] = assay: Potentiation of moxifloxacin induced antibacterial activity against pandrug-resistant Pseudomonas aeruginosa isolate 91433 assessed as moxifloxacin MIC at <= […] ug/ml (reference value: 8 to […] ug/ml); format: functional
Pseudomonas aeruginosa [36] = assay: Antibacterial activity against multidrug-resistant/tobramycin-susceptible Pseudomonas aeruginosa isolate 80621; format: functional
Staphylococcus aureus [37] = assay: Antibacterial activity against Staphylococcus aureus ATCC 29213 after 24 hrs by microtitre broth dilution method; format: functional; details: ATCC 29213, 24 h
Staphylococcus aureus [38] = assay: Antibacterial activity against methicillin-resistant Staphylococcus aureus ATCC 33592 after 24 hrs by microtitre broth dilution method; format: functional; details: ATCC 33592, 24 h
Escherichia coli [39] = assay: Antibacterial activity against fluoroquinolone resistant Escherichia coli isolate N-10-1631 harboring beta-lactamase CTX-M-15/OXA-1; format: functional

For COc1c(N2C[C@@H]3CCCN(CCCCCCCCCCCCO[C@@H]4[C@@H](O[C@H]5O[C@H](CO)[C@@H](O)[C@H](N)[C@H]5O)[C@H](N)C[C@H](N)[C@H]4O[C@H]4O[C@H](CN)[C@@H](O)C[C@H]4N)[C@@H]3C2)c(F)cc2c(=O)c(C(=O)O)cn(C3CC3)c12.Cl.Cl.Cl.Cl.Cl, the MIC (Escherichia coli [1]) was no less than 64 µg/mL, the MIC (Escherichia coli [2]) was 0.5 µg/mL and the MIC (Escherichia coli [3]) was 128 µg/mL. The MIC (Pseudomonas aeruginosa [4]) was less than 1 µg/mL, the MIC (Pseudomonas aeruginosa [5]) was 8 µg/mL and the MIC [6] was 16 µg/mL. For the same compound, the MIC (Acinetobacter baumannii [7]) was 8 to 64 µg/mL, the “fractional inhibitory concentration index (FICI)” value (Pseudomonas aeruginosa [8]) was 2 and the MIC (Escherichia coli [9]) was no less than 64 µg/mL. For the same compound, the MTD at 96 h [10] was 600 mg/kg, the CC50 at 48 h [11] was greater than 30 µM and the MIC (Pseudomonas aeruginosa [12]) was 8 µg/mL. For the same compound, the MIC (Escherichia coli [13]) was no less than 64 µg/mL, the MIC (Escherichia coli [14]) was no less than 64 µg/mL and the CC50 at 48 h [15] was greater than 30 µM. For the same compound, the MIC (Escherichia coli [16]) was no less than 64 µg/mL, the Activity (Pseudomonas aeruginosa [17]) was “Dose-dependent effect” and the MIC (Pseudomonas aeruginosa [18]) was 8 µg/mL. It also gave an IC50 [19] of 54.7 µM, an MIC (Pseudomonas aeruginosa [20]) of less than 1 µg/mL and an MIC (Pseudomonas aeruginosa [21]) of 0.06 µg/mL. The MIC (Pseudomonas aeruginosa [22]) was 8 µg/mL, the MIC (Streptococcus pneumoniae) was 1 µg/mL and the “fractional inhibitory concentration index (FICI)” value (Pseudomonas aeruginosa [23]) was 0.12. It also gave a Ratio (Pseudomonas aeruginosa [24]) of 2, an MIC (Escherichia coli [25]) of 4 µg/mL and an MIC (Pseudomonas aeruginosa [26]) of less than 0.25 µg/mL. For the same compound, the MIC (Pseudomonas aeruginosa [27]) was less than 1 µg/mL, the MIC (Pseudomonas aeruginosa [28]) was 0.25 µg/mL and the MIC (Acinetobacter baumannii [29]) was 16 µg/mL. For the same compound, the MIC (Escherichia coli [30]) was no less than 64 µg/mL, the MIC (Pseudomonas aeruginosa [31]) was less than 1 µg/mL and the MIC (Escherichia coli [32]) was no less than 64 µg/mL. The MIC (Acinetobacter baumannii [33]) was 8 to 64 µg/mL, the MIC (Pseudomonas aeruginosa [34]) was 4 µg/mL and the MIC (Pseudomonas aeruginosa [35]) was 0.12 µg/mL. The MIC (Pseudomonas aeruginosa [36]) was 8 µg/mL, the MIC (Staphylococcus aureus [37]) was 1 µg/mL and the MIC (Staphylococcus aureus [38]) was 1 µg/mL. For the same compound, the MIC (Escherichia coli [39]) was no less than 64 µg/mL.
